Measured values: ChEMBL document CHEMBL1926569, “Novel (E)-1-(4-methyl-2-(alkylamino)thiazol-5-yl)-3-arylprop-2-en-1-ones as potent antimicrobial agents” (2011)

Tests used:
Staphylococcus aureus [1] = test: Antibacterial activity against Staphylococcus aureus ATCC 6538 after 24 hrs by microdilution method; format: functional; conditions: ATCC 6538, 24 h
How it was run: (§1)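 Broth microdilution in 96-well plates. Bacterial suspensions were adjusted in sterile saline to 1.0 × 10⁵ CFU/ml, prepared daily and kept at 4 °C. Compound was added to LB broth with 1.0 × 10⁴ CFU per well and shaken at 160 rpm for 24 h at […] (so in the source). MIC is the lowest concentration with no visible growth under a binocular microscope. OD655 was also read. Duplicate, repeated three times.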

Bacillus cereus [2] = test: Antibacterial activity against clinical isolate of Bacillus cereus after 24 hrs by microdilution method; format: functional; how it was run: as §1
Micrococcus flavus [3] = test: Antibacterial activity against Micrococcus flavus ATCC 10240 after 24 hrs by microdilution method; format: functional; conditions: ATCC 10240, 24 h; how it was run: as §1
Listeria monocytogenes [4] = test: Antibacterial activity against Listeria monocytogenes NCTC 7973 after 24 hrs by microdilution method; format: functional; conditions: NCTC 7973, 24 h; how it was run: as §1
Pseudomonas aeruginosa [5] = test: Antibacterial activity against Pseudomonas aeruginosa ATCC 27853 after 24 hrs by microdilution method; format: functional; conditions: ATCC 27853, 24 h; how it was run: as §1
Salmonella typhimurium [6] = test: Antibacterial activity against Salmonella Typhimurium ATCC 13311 after 24 hrs by microdilution method; format: functional, Salmonella enterica subsp. enterica serovar Typhimurium; conditions: Salmonella enterica, ATCC 13311, 24 h; how it was run: as §1
Escherichia coli [7] = test: Antibacterial activity against Escherichia coli ATCC 35210 after 24 hrs by microdilution method; format: functional; conditions: ATCC 35210, 24 h; how it was run: as §1
Enterococcus faecalis [8] = test: Antibacterial activity against Enterococcus faecalis isolated from human after 24 hrs by microdilution method; format: functional; how it was run: as §1
Staphylococcus aureus [9] = test: Antibacterial activity against Staphylococcus aureus ATCC 6538 incubated for 24 hrs followed by serial sub-cultivation for 24 hrs by microdilution method; format: functional; conditions: ATCC 6538, 24 h
How it was run: (§2)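 MBC: after the 24 h LB broth microdilution (1.0 × 10⁴ CFU per well, 160 rpm), wells were serially sub-cultured into fresh broth plates and incubated a further 24 h. MBC is the lowest concentration with no visible growth, taken as 99.5% killing of the original inoculum. Duplicate, repeated three times.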

Bacillus cereus [10] = test: Antibacterial activity against clinical isolate of Bacillus cereus incubated for 24 hrs followed by serial sub-cultivation for 24 hrs by microdilution; format: functional; how it was run: as §2
Micrococcus flavus [11] = test: Antibacterial activity against Micrococcus flavus ATCC 10240 incubated for 24 hrs followed by serial sub-cultivation for 24 hrs by microdilution; format: functional; conditions: ATCC 10240, 24 h; how it was run: as §2
Listeria monocytogenes [12] = test: Antibacterial activity against Listeria monocytogenes NCTC 7973 incubated for 24 hrs followed by serial sub-cultivation for 24 hrs by microdilution; format: functional; conditions: NCTC 7973, 24 h; how it was run: as §2
Pseudomonas aeruginosa [13] = test: Antibacterial activity against Pseudomonas aeruginosa ATCC 27853 incubated for 24 hrs followed by serial sub-cultivation for 24 hrs by microdilution; format: functional; conditions: ATCC 27853, 24 h; how it was run: as §2
Salmonella typhimurium [14] = test: Antibacterial activity against Salmonella Typhimurium ATCC 13311 incubated for 24 hrs followed by serial sub-cultivation for 24 hrs by microdilution; format: functional, Salmonella enterica subsp. enterica serovar Typhimurium; conditions: Salmonella enterica, ATCC 13311, 24 h; how it was run: as §2
Escherichia coli [15] = test: Antibacterial activity against Escherichia coli ATCC 35210 incubated for 24 hrs followed by serial sub-cultivation for 24 hrs by microdilution; format: functional; conditions: ATCC 35210, 24 h; how it was run: as §2
Enterococcus faecalis [16] = test: Antibacterial activity against Enterococcus faecalis isolated from human incubated for 24 hrs followed by serial sub-cultivation for 24 hrs by microdilution; format: functional; how it was run: as §2
Aspergillus ochraceus [17] = test: Antifungal activity against Aspergillus ochraceus ATCC 12066 after 72 hrs by serial dilution technique; format: functional; conditions: ATCC 12066, 72 h
How it was run: (§3)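 Modified microdilution in 96-well plates. Fungi were kept on malt agar at 4 °C. Spores were washed off in sterile 0.85% saline with 0.1% Tween 80. Compounds were dissolved at 1 mg/ml in 5% DMSO with 0.1% Tween 80 and added to malt broth with inoculum. Plates were shaken at 160 rpm for 72 h at 28 °C. Duplicate, repeated three times.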

Aspergillus niger [18] = test: Antifungal activity against Aspergillus niger ATCC 6275 after 72 hrs by serial dilution technique; format: functional; conditions: ATCC 6275, 72 h; how it was run: as §3
Aspergillus flavus [19] = test: Antifungal activity against Aspergillus flavus ATCC 9643 after 72 hrs by serial dilution technique; format: functional; conditions: ATCC 9643, 72 h; how it was run: as §3
Talaromyces funiculosus [20] = test: Antifungal activity against Penicillium funiculosum ATCC 36839 after 72 hrs by serial dilution technique; format: functional; conditions: ATCC 36839, 72 h; how it was run: as §3
Penicillium ochrochloron [21] = test: Antifungal activity against Penicillium ochrochloron ATCC 9112 after 72 hrs by serial dilution technique; format: functional; conditions: ATCC 9112, 72 h; how it was run: as §3
Trichoderma viride [22] = test: Antifungal activity against Trichoderma viride IAM 5061 after 72 hrs by serial dilution technique; format: functional; conditions: IAM 5061, 72 h; how it was run: as §3
Candida albicans [23] = test: Antifungal activity against Candida albicans isolated from human after 72 hrs by serial dilution technique; format: functional; how it was run: as §3
Aspergillus ochraceus [24] = test: Antifungal activity against Aspergillus ochraceus ATCC 12066 incubated for 72 hrs followed by serial sub-cultivation for 72 hrs by serial dilution technique; format: functional; conditions: ATCC 12066, 72 h
How it was run: (§4)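 MFC: material from 72 h malt broth microdilution wells was serially sub-cultured into fresh broth plates and incubated a further 72 h at 28 °C. Fungicidal concentration is taken from growth after sub-culture. Duplicate, repeated three times.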

Aspergillus fumigatus [25] = test: Antifungal activity against Aspergillus fumigatus isolated from human incubated for 72 hrs followed by serial sub-cultivation for 72 hrs by serial dilution technique; format: functional; how it was run: as §4
Aspergillus niger [26] = test: Antifungal activity against Aspergillus niger ATCC 6275 incubated for 72 hrs followed by serial sub-cultivation for 72 hrs by serial dilution technique; format: functional; conditions: ATCC 6275, 72 h; how it was run: as §4
Aspergillus flavus [27] = test: Antifungal activity against Aspergillus flavus ATCC 9643 incubated for 72 hrs followed by serial sub-cultivation for 72 hrs by serial dilution technique; format: functional; conditions: ATCC 9643, 72 h; how it was run: as §4
Talaromyces funiculosus [28] = test: Antifungal activity against Penicillium funiculosum ATCC 36839 incubated for 72 hrs followed by serial sub-cultivation for 72 hrs by serial dilution technique; format: functional; conditions: ATCC 36839, 72 h; how it was run: as §4
Penicillium ochrochloron [29] = test: Antifungal activity against Penicillium ochrochloron ATCC 9112 incubated for 72 hrs followed by serial sub-cultivation for 72 hrs by serial dilution technique; format: functional; conditions: ATCC 9112, 72 h; how it was run: as §4
Trichoderma viride [30] = test: Antifungal activity against Trichoderma viride IAM 5061 incubated for 72 hrs followed by serial sub-cultivation for 72 hrs by serial dilution technique; format: functional; conditions: IAM 5061, 72 h; how it was run: as §4
Candida albicans [31] = test: Antifungal activity against Candida albicans isolated from human incubated for 72 hrs followed by serial sub-cultivation for 72 hrs by serial dilution technique; format: functional; how it was run: as §4
Pseudomonas aeruginosa [32] = test: Ratio of ampicillin MIC to compound MIC for Pseudomonas aeruginosa ATCC 27853; format: functional
Aspergillus ochraceus [33] = test: Ratio of bifonazole to compound for Aspergillus ochraceus ATCC 12066; format: functional
Aspergillus niger [34] = test: Ratio of bifonazole to compound for Aspergillus niger ATCC 6275; format: functional
Talaromyces funiculosus [35] = test: Ratio of bifonazole to compound for Penicillium funiculosum ATCC 36839; format: functional
Penicillium ochrochloron [36] = test: Ratio of bifonazole to compound for Penicillium ochrochloron ATCC 9112; format: functional
Trichoderma viride [37] = test: Ratio of bifonazole to compound for Trichoderma viride IAM 5061; format: functional
Candida albicans [38] = test: Ratio of bifonazole to compound for Candida albicans isolated from human; format: functional
Aspergillus ochraceus [39] = test: Ratio of ketoconazole to compound for Aspergillus ochraceus ATCC 12066; format: functional
Aspergillus fumigatus [40] = test: Ratio of ketoconazole to compound for Aspergillus fumigatus isolated from human; format: functional
Penicillium ochrochloron [41] = test: Ratio of ketoconazole to compound for Penicillium ochrochloron ATCC 9112; format: functional
Candida albicans [42] = test: Ratio of ketoconazole to compound for Candida albicans isolated from human; format: functional
Aspergillus ochraceus [43] = test: Antifungal activity against Aspergillus ochraceus after 72 hrs by serial dilution technique

CCNc1nc(C)c(C(=O)/C=C/c2cccc(Br)c2)s1
42.9 µM: MIC (Aspergillus niger [18]) | MIC (Aspergillus flavus [19]) | MFC (Aspergillus ochraceus [24]) | MFC (Talaromyces funiculosus [28]) | MIC (Aspergillus ochraceus [43])
85.7 µM: MIC (Listeria monocytogenes [4]) | MBC (Micrococcus flavus [11])
58.2 µM: MFC (Penicillium ochrochloron [29])
57.1 µM: MIC (Staphylococcus aureus [1]) | MIC (Micrococcus flavus [3]) | MIC (Pseudomonas aeruginosa [5]) | MIC (Salmonella typhimurium [6]) | MIC (Escherichia coli [7]) | MIC (Enterococcus faecalis [8]) | MFC (Aspergillus fumigatus [25]) | MFC (Aspergillus niger [26]) | MFC (Aspergillus flavus [27])
57.2 µM: MFC (Trichoderma viride [30]) | MFC (Candida albicans [31])
10: Ratio (Pseudomonas aeruginosa [32]) | Ratio (Aspergillus ochraceus [33]) | Ratio (Aspergillus niger [34]) | Ratio (Talaromyces funiculosus [35]) | Ratio (Penicillium ochrochloron [36]) | Ratio (Trichoderma viride [37]) | Ratio (Candida albicans [38]) | Ratio (Aspergillus ochraceus [39]) | Ratio (Aspergillus fumigatus [40]) | Ratio (Penicillium ochrochloron [41]) | Ratio (Candida albicans [42])
71.4 µM: MBC (Staphylococcus aureus [9]) | MBC (Bacillus cereus [10]) | MBC (Pseudomonas aeruginosa [13]) | MBC (Salmonella typhimurium [14]) | MBC (Escherichia coli [15]) | MBC (Enterococcus faecalis [16])
28.6 µM: MIC (Bacillus cereus [2])
100 µM: MBC (Listeria monocytogenes [12])
28.9 µM: MIC (Aspergillus ochraceus [17]) | MIC (Talaromyces funiculosus [20]) | MIC (Penicillium ochrochloron [21]) | MIC (Trichoderma viride [22]) | MIC (Candida albicans [23])
